Test results reported in ChEMBL document CHEMBL1156478, “Loss of huntingtin function complemented by small molecules acting as repressor element 1/neuron restrictive silencer element silencer modulators” (J Biol Chem, 2007).
The source made the active and inactive calls. The rule behind the calls is not given here.

Key:
ST14A [1] = experiment: Induction of REST/NRSF-coupled repression of luciferase tagged rat RE1/NRSE BDNF promoter activity expressed in ST14A cells at 10 nM assessed as increase in luciferase activity; assay type: cell-based
Summary of the method: (§1)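 ST14A rat neural cells stably carrying RE1/NRSE(BDNF)-luciferase reporter (DiaNRSE-Luc8 clone), grown in DMEM/10% heat-inactivated FBS at 33 °C, 5% CO2. Compounds from 10 mM DMSO stocks added to cells plated the day before; 72 h exposure in 96-well format, triplicate. Firefly luciferase read after luciferin, expressed as RLU per µg protein (BCA) relative to untreated cells.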

ST14A [2] = experiment: Increase in REST/NRSF mRNA expression in rat ST14A cells after 72 hrs by RT-PCR relative to control; assay type: functional, cell-based
Summary of the method: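 REST/NRSF transcript by SYBR Green real-time PCR after 72 h exposure: 95 °C 3 min, then 45 × (95 °C 30 s, 60 °C 30 s, 72 °C 30 s), melt curve 55–94 °C; normalized to β-actin, fold over untreated; triplicate reactions.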

[3] = Increase in BDNF protein expression in […]/HdhQ11 cells expressing homozygous mutant huntingtin gene at 200 nM after 72 hrs by ELISA relative to control; assay type: functional
Summary of the method: (§2)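 BDNF protein after 72 h compound exposure: lysis in Tris-HCl pH 7.5, 150 mM NaCl, 1% Triton X-100, 10% glycerol, EDTA/EGTA, protease inhibitors; homogenized, sonicated, centrifuged 15 min at 4 °C; supernatant assayed by BDNF immunoassay, normalized to BCA total protein; fold over untreated cells.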

ST14A [4] = experiment: Increase in RE1/NRSE promoter regulated muscarinic M4 receptor mRNA expression in rat ST14A cells at 200 nM after 72 hrs by RT-PCR relative to control; assay type: functional, cell-based
Summary of the method: (§3)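 72 h exposure; SYBR Green real-time PCR for synapsin I and M4: 95 °C 3 min, then 40 × (95 °C 30 s, 58 °C 30 s, 72 °C 30 s), melt curve 55–94 °C; normalized to β-actin, fold over untreated; triplicate reactions.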

ST14A [5] = experiment: Increase in BDNF mRNA expression in rat ST14A cells expressing RE1/NRSE BDNF promoter after 72 hrs by RT-PCR relative to control; assay type: functional, cell-based
Summary of the method: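 Cells treated 72 h; total RNA (1 µg) reverse transcribed, three independent reactions per RNA stock, triplicate SYBR Green real-time PCR with 25 ng cDNA, 0.2 µM primers; BDNF cycling 95 °C 10 min then 40 × (95 °C 10 s, 56 °C 10 s, 72 °C 20 s), melt-curve check; normalized to β-actin, fold over untreated; three independent experiments.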

ST14A [6] = experiment: Increase in E2F1 mRNA expression in rat ST14A cells after 72 hrs by RT-PCR relative to control; assay type: functional, cell-based
Summary of the method: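 E2F1 SYBR Green real-time PCR after 72 h exposure: 95 °C 10 min, then 40 × (95 °C 15 s, 60 °C 1 min), fluorescence read at 60 °C, melt curve 55–94 °C; normalized to β-actin, fold over untreated cells; triplicate reactions.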

ST14A [7] = experiment: […] of REST/NRSF-coupled repression of luciferase tagged rat RE1/NRSE BDNF promoter activity expressed in ST14A cells at 75 nM assessed as increase in luciferase activity; assay type: cell-based
Summary of the method: (§4)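 Stable ST14A clone carrying RE1/NRSE(BDNF)-firefly luciferase, selected for DN:REST responsiveness; cells in 96 wells exposed after adhesion to compounds (DMSO, 10 mM stock) in triplicate, 72 h; luciferin added, luminescence expressed as RLU per µg protein (BCA), relative to untreated; EC50 from dose–response.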

ST14A [8] = experiment: Increase in BDNF protein expression in rat ST14A cells expressing RE1/NRSE BDNF promoter after 72 hrs by ELISA relative to control; assay type: functional, cell-based; summary of the method: as §2
[9] = (§5) […] of REST/NRSF-coupled repression of luciferase tagged rat RE1/NRSE BDNF promoter activity expressed in ST14A cells assessed as increase in luciferase activity; assay type: cell-based; summary of the method: as §4
ST14A [10] = experiment: as §5; assay type: cell-based; summary of the method: as §4
ST14A [11] = experiment: […] of REST/NRSF-coupled repression of luciferase tagged rat RE1/NRSE BDNF promoter activity expressed in ST14A cells at 25 nM assessed as increase in luciferase activity; assay type: cell-based; details: TDE = time-dependent effect
neural = experiment: Increase in BDNF protein expression in neural cells overexpressing huntingtin mutant gene after 72 hrs by ELISA relative to control; assay type: functional, cell-based; summary of the method: as §2
ST14A [12] = experiment: Increase in RE1/NRSE promoter regulated synapsin I mRNA expression in rat ST14A cells at 200 nM after 72 hrs by RT-PCR relative to control; assay type: functional, cell-based; summary of the method: as §3
STHdhQ11/HdhQ11 [13] = experiment: Effect on REST/NRSF translocation in mouse STHdhQ11/HdhQ11 cells expressing homozygous mutant huntingtin gene
ST14A [14] = experiment: Induction of REST/NRSF-coupled repression of luciferase tagged rat RE1/NRSE BDNF promoter activity expressed in ST14A cells at 5 nM assessed as increase in luciferase activity; assay type: cell-based; summary of the method: as §1
[15] = Increase in cell viability of stress-exposed […]/HdhQ11 cells expressing homozygous mutant huntingtin gene at 50 nM after 48 hrs by MTT assay; assay type: functional
Summary of the method: (§6)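 Cells plated at 80,000/well in triplicate, 24 h at 33 °C, washed, switched to serum-deprived medium at 37 °C as stress, with or without compound; MTT read 48 h after treatment, formazan at 560 nm after 1 h at 37 °C; three independent experiments.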

STHdhQ11/HdhQ11 [16] = experiment: Increase in cell viability of stress-exposed […]/HdhQ11 cells expressing homozygous mutant huntingtin gene at 25 nM after 48 hrs by MTT assay; assay type: functional, cell-based; summary of the method: as §6
Mus musculus = species: Mus musculus; experiment: Effect on cell proliferation of stress-exposed mouse STHdhQ11/HdhQ11 cells expressing homozygous mutant huntingtin gene assessed as BrdUrd incorporation
[17] = Increase in BDNF protein expression in […]/HdhQ11 cells expressing homozygous mutant huntingtin gene at 50 nM after 72 hrs by ELISA relative to control; assay type: functional; summary of the method: as §2

Compound | Activity (ST14A [2]) | Activity (ST14A [4]) | Activity (ST14A [5]) | Activity (ST14A [6]) | Activity (ST14A [7]) | Activity (ST14A [8]) | EC50 [9] [nM] | Activity (neural) | Activity (ST14A [12]) | Activity (STHdhQ11/HdhQ11 [13]) | also measured
CN[C@@H]1C[C@H]2O[C@@](C)([C@@H]1OC)n1c3ccccc3c3c4c(c5c6ccccc6n2c5c31)C(=O)NC4 |  |  |  |  |  |  |  |  |  |  | Activity (ST14A [1]): inactive
COc1ccc(Nc2nc(-c3c(C)nc4cc(C)ccn34)cs2)cc1 | inactive | Active | Dose-dependent effect | inactive | Active | Dose-dependent effect | 12 | Active | Active | inactive | fold change (FC) [3]: 2; Activity (ST14A [10]): Dose-dependent effect; Activity (ST14A [11]): tde
O=C(CCCCCCC(=O)Nc1ccccc1)NO | Active |  |  | Active |  |  |  |  |  |  | 
O=C(O)CC[N+](=O)[O-] |  |  |  |  |  |  |  |  |  |  | Activity (ST14A [14]): inactive; Activity (ST14A [1]): inactive
CC(/C=C/C(=O)NO)=C\[C@@H](C)C(=O)c1ccc(N(C)C)cc1 |  |  |  |  | Active |  |  |  |  |  | Activity (ST14A [10]): Dose-dependent effect
Cc1ccn2c(-c3csc(Nc4ccc(N(C)C)cc4)n3)c(C)nc2c1 | inactive | Active | Dose-dependent effect | inactive | Active | Dose-dependent effect | 20 | Active | Active | inactive | Activity [15]: 17%; fold change (FC) [3]: 2; Activity (STHdhQ11/HdhQ11 [16]): Active; Activity (Mus musculus): inactive
Cc1nc2ncccn2c1-c1csc(Nc2ccc(N(C)C)cc2)n1 | inactive | Active | Dose-dependent effect | inactive | Active | Dose-dependent effect | 20 | Active | Active | inactive | fold change (FC) [17]: 1.6
